Measurements published in ChEMBL document CHEMBL1130032, “Preparation and anti-HIV activity of N-3-substituted thymidine nucleoside analogs” (J Med Chem, 1997).

Key:
[1] = system: CEM-c113; assay: Concentration that reduces by 50% the HIV induced cytopathic effect on CEM-CL13 cells by MTT viability assay; NA = Not active; type: functional, cell-based, Homo sapiens
Procedure, shortened: (§1)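 CEM-c113 cells (1×10^4/well) preincubated 1 h with 10-fold compound dilutions, then infected with HIV-1 LAI; cultured 7 days at 37 °C, 5% CO2; cytopathic effect scored by MTT viability versus infected untreated cells; EC50 = 50% reduction of CPE; triplicate, mean of ≥2 experiments.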

[2] = system: CEM-c113; assay: Concentration required to reduce by 50% the viability of noninfected treated CEM-CL13 cells; type: functional; conditions: Homo sapiens
Procedure, shortened: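 CEM-c113 cells, 1×10^4 per well, exposed to 10-fold dilutions of compound without virus; 7 days at 37 °C, 5% CO2; MTT viability read-out; CC50 = concentration reducing viability by 50% relative to uninfected untreated controls; triplicate wells, mean of at least two experiments.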

[3] = Ratio of CC50 in CEM-CL13 cells to EC50 in HIV-1 LA1 infected CEM-CL13 cells.; type: functional
Procedure, shortened: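 Selectivity index computed as CC50 (MTT viability of uninfected treated CEM-c113 cells) divided by EC50 (MTT protection of HIV-1 LAI-infected CEM-c113 cells), both from 7-day cultures at 37 °C exposed to 10-fold compound dilutions.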

[4] = system: Human immunodeficiency virus 1; assay: Inhibition of HIV-1 LA1 cytopathic effects on CEM-CL13 cells in vitro.; type: functional, organism-based; conditions: Human immunodeficiency virus 1, CEM-CL13; procedure, shortened: as §1

| SMILES | EC50 [4] [nM] | EC50 [1] | CC50 [2] [µM] | Ratio [3] |
| --- | --- | --- | --- | --- |
| Cc1cn(C2CC(N=[N+]=[N-])C(CO)O2)c(=O)n(Cc2ccccc2)c1=O (stereo not given) | – | Not Active | 28 | – |
| Cc1cn(C2CC(N=[N+]=[N-])C(CO)O2)c(=O)n(Cc2ccoc2)c1=O (stereo not given) | 143000 | – | > 288 | 2 |
| Cc1cn(C2CC(N=[N+]=[N-])C(CO)O2)c(=O)n(CCN2C(=O)c3ccccc3C2=O)c1=O (stereo not given) | 110000 | – | 227 | 2 |
| Cc1cn(C2CC(n3c(=O)c(C)cn(C4CC(N=[N+]=[N-])C(CO)O4)c3=O)C(CO)O2)c(=O)[nH]c1=O (stereo not given) | 2200 | – | 66 | 30 |
| Cc1cn(C2CC(N=[N+]=[N-])C(CO)O2)c(=O)n(CCn2c(=O)c(C)cn(C3CC(N=[N+]=[N-])C(CO)O3)c2=O)c1=O (stereo not given) | 700 | – | 36 | 51 |
| Cc1cn(C2CC(N=[N+]=[N-])C(CO)O2)c(=O)n(CC2COC(C)(C)O2)c1=O (stereo not given) | 1300 | – | > 131 | 100 |
| Cc1cn([C@H]2C[C@H](N=[N+]=[N-])[C@@H](CO)O2)c(=O)[nH]c1=O [ZIDOVUDINE] | 3 | – | > 5 | 1667 |
| Cc1cn(CCn2c(=O)c(C)cn(C3CC(N=[N+]=[N-])C(CO)O3)c2=O)c(=O)[nH]c1=O (stereo not given) | 480 | – | > 29 | 60 |
| COc1nc(=O)n(CCn2c(=O)c(C)cn(C3CC(N=[N+]=[N-])C(CO)O3)c2=O)cc1C (stereo not given) | – | Not Active | 29 | – |
| Cc1cn(C2CC(N=[N+]=[N-])C(CO)O2)c(=O)n(CC2CC(CO)=NO2)c1=O (stereo not given) | 500 | – | 26 | 52 |

Second part, led by results:

| EC50 [4] [nM] | SMILES | EC50 [1] | CC50 [2] [µM] | Ratio [3] |
| --- | --- | --- | --- | --- |
| 260 | Cc1cn(C2CC(N=[N+]=[N-])C(CO)O2)c(=O)n(CCN=[N+]=[N-])c1=O (stereo not given) | – | 60 | 230 |
| 45 | Cc1cn(C2CC(N=[N+]=[N-])C(CO)O2)c(=O)n(N)c1=O (stereo not given) | – | 450 | 10000 |
| 5600 | COCCOCn1c(=O)c(C)cn(C2CC(N=[N+]=[N-])C(CO)O2)c1=O (stereo not given) | – | 281 | 50 |
| 1470 | CCOC(=O)Cn1c(=O)c(C)cn(C2CC(N=[N+]=[N-])C(CO)O2)c1=O (stereo not given) | – | 283 | 193 |
| 940 | Cc1cn(C2CC(N=[N+]=[N-])C(CO)O2)c(=O)n(C)c1=O (stereo not given) | – | 355 | 380 |
| 150 | Cc1cn(C2CC(N=[N+]=[N-])C(CO)O2)c(=O)n(CCCO)c1=O (stereo not given) | – | 154 | 1027 |
| 32000 | C=CCn1c(=O)c(C)cn(C2CC(N=[N+]=[N-])C(CO)O2)c1=O (stereo not given) | – | 350 | 11 |
| 2670 | Cc1cn(C2CC(N=[N+]=[N-])C(CO)O2)c(=O)n(CCBr)c1=O (stereo not given) | – | 53 | 20 |
| 82 | Cc1cn(C2CC(N=[N+]=[N-])C(CO)O2)c(=O)n(CCCCCCO)c1=O (stereo not given) | – | 64 | 780 |
| 6800 | Cc1cn(C2CC(N=[N+]=[N-])C(CO)O2)c(=O)n(CC2CO2)c1=O (stereo not given) | – | > 62 | 9 |
| 71 | CCOP(=O)(Cn1c(=O)c(C)cn(C2CC(N=[N+]=[N-])C(CO)O2)c1=O)OCC (stereo not given) | – | 240 | 3380 |
| 890 | CCCCCn1c(=O)c(C)cn(C2CC(N=[N+]=[N-])C(CO)O2)c1=O (stereo not given) | – | > 60 | >67 |
| 300 | Cc1cn(C2CC(N=[N+]=[N-])C(CO)O2)c(=O)n(CCO)c1=O (stereo not given) | – | 161 | 537 |
| 5000 | CCOC(Cn1c(=O)c(C)cn(C2CC(N=[N+]=[N-])C(CO)O2)c1=O)OCC (stereo not given) | – | 130 | 26 |
